The test system of one assay is Influenza A virus. The assay is described as follows: Antiviral activity against Unidentified Influenza A virus (H1N2) infected MDCK cells assessed as inhibition of virus-induced cytopathicity. The format is functional, organism-based.
The test system of the next assay is Feline coronavirus. The assay is described as follows: Antiviral activity against Feline coronavirus infected feline kidney crandell cells assessed as inhibition of virus-induced cytopathicity. The format is functional, organism-based. The essentials: (§1)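 Confluent monolayers (feline kidney Crandell, Vero, HEL or HeLa, as named for each virus) were infected with 100 CCID50 of virus and allowed to adsorb for 1 h. Unbound virus was then removed, and cultures were incubated with test compound in serial dilutions (200, 40, 8 … µM). Cytopathicity was scored once untreated infected controls reached complete cytopathic effect.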

Assay [1] deals with Respiratory syncytial virus. Kind of assay: Antiviral activity against Respiratory syncytial virus infected human HeLa cells assessed as inhibition of virus-induced cytopathicity. It is filed as functional, organism-based. The essentials:
as §1

Assay [2] deals with Coxsackievirus B4. Kind of assay: Antiviral activity against Human coxsackievirus B4 infected human HeLa cells assessed as inhibition of virus-induced cytopathicity. The format is functional, organism-based. The essentials:
as §1

Assay [3] concerns Coxsackievirus B4. The assay is described as follows: Antiviral activity against Human coxsackievirus B4 infected VERO cells assessed as inhibition of virus-induced cytopathicity. The format is functional, organism-based. The essentials:
as §1

Assay [4] has as its system Mammalian orthoreovirus 1. The assay is described as follows: Antiviral activity against Mammalian orthoreovirus 1 infected VERO cells assessed as inhibition of virus-induced cytopathicity. The format is functional, organism-based. The essentials: as §1
The next assay relates to Human respirovirus 3. Kind of assay: Antiviral activity against Human parainfluenza virus 3 infected Vero cells assessed as inhibition of virus-induced cytopathicity. It is filed as functional, organism-based. A digest of the protocol:
as §1

Assay [5] has as its system Vesicular stomatitis virus. The assay is described as follows: Antiviral activity against Vesicular stomatitis virus infected HEL cells assessed as inhibition of virus-induced cytopathicity. The format is functional, organism-based.
A further assay has as its system Vaccinia virus. The assay is described as follows: Antiviral activity against Vaccinia virus infected human HEL cells assessed as inhibition of virus-induced cytopathicity. The note with it: Orthopoxvirus vaccinia. It is filed as functional, organism-based.
The test system of another assay is Human alphaherpesvirus 2. Kind of assay: Antiviral activity against Human herpesvirus 2 strain G infected human HEL cells assessed as inhibition of virus-induced cytopathicity. The format is functional, organism-based. The essentials: as §1
A further assay concerns Human alphaherpesvirus 1. Kind of assay: Antiviral activity against […] 1 KOS infected in human HEL cells assessed as inhibition of virus-induced cytopathicity. It is filed as functional, organism-based. A digest of the protocol: as §1
A further assay deals with Sindbis virus. Kind of assay: Antiviral activity against Sindbis virus infected Hela cells assessed as inhibition of virus-induced cytopathicity. It is filed as functional, organism-based.
The next assay concerns Punta Toro virus. Kind of assay: Antiviral activity against Punta Toro virus infected Hela cells assessed as inhibition of virus-induced cytopathicity. It is filed as functional, organism-based.
Assay [6] concerns Vesicular stomatitis virus. The assay is described as follows: Antiviral activity against Vesicular stomatitis virus infected Hela cells assessed as inhibition of virus-induced cytopathicity. The format is functional, organism-based.
A short description of assay [7]: Antioxidant activity assessed as inhibition of AAPH-induced lipid peroxidation at 1 X 10^-4 M. It is filed as functional.
Assay [8] is described as follows: Antioxidant activity assessed as inhibition of AAPH-induced lipid peroxidation at 1 X 10^-5 M. The format is functional.
In assay [9] the target is T1, Seed linoleate 13S-lipoxygenase-1 (Glycine max) (UniProt P08170).
T1 sequence (whole entry): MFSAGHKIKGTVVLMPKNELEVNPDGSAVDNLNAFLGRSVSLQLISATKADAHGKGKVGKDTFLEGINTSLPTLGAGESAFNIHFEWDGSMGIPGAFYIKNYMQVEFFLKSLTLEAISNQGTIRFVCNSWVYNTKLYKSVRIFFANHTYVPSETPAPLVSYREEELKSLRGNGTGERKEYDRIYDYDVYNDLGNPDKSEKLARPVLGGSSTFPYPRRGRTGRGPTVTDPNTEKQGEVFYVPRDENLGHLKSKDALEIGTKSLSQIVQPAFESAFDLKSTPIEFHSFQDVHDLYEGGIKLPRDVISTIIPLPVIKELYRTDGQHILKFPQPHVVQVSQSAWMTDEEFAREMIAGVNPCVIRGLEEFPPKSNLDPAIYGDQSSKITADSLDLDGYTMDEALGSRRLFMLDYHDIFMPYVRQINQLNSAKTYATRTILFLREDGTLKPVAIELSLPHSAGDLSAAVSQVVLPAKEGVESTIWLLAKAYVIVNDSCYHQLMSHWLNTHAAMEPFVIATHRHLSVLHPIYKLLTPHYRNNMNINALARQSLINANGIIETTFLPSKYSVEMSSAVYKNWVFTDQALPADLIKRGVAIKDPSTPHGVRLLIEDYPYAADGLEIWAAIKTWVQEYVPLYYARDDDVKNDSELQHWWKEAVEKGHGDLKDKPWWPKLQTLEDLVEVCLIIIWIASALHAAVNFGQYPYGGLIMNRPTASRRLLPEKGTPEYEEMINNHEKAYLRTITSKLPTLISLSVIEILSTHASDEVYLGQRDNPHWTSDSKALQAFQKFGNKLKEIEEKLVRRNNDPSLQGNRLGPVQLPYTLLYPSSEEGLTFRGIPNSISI
Kind of assay: Inhibition of Glycine max (soybean) lipoxygenase using sodium linoleate as substrate at 1 X 10^-4.

Assay [10] relates to Radical scavenging activity. Kind of assay: Antioxidant activity assessed as DPPH radical scavenging activity at 1 X 10^-4 M after 60 min. It is filed as functional. The essentials: (§2)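 Test compound was mixed with DPPH (0.05 and 0.1 mM) in ethanol. Absorbance at 517 nm was read after 20 and 60 min and compared with the NDGA standard, with ethanol as control. Each experiment was run at least in triplicate, and the SD of absorbance was <10% of the mean.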

Assay [11] has as its system Radical scavenging activity. Kind of assay: Antioxidant activity assessed as DPPH radical scavenging activity at 1 X 10^-4 M after 20 min. The format is functional. The essentials: as §2
The subject of assay [12] is Radical scavenging activity. Kind of assay: Antioxidant activity assessed as DPPH radical scavenging activity at 5 X 10^-5 M after 60 min. It is filed as functional. The essentials:
as §2

In assay [13] the test system is Radical scavenging activity. The assay is described as follows: Antioxidant activity assessed as DPPH radical scavenging activity at 5 X 10^-5 M after 20 min. It is filed as functional. The essentials:
as §2

Molecules are shown by their SMILES. Calls of active or inactive are those of the source. The calls are words filed in the database; no cut-off is given here.

Here are results for 3 molecules from ChEMBL document CHEMBL3045051 (Med Chem Res, 2011).

`CC(C(=O)N1CCCCC1)c1cccc(C(OC(=O)N2CCCCC2)c2ccccc2)c1` (stereo unspecified): the result (in the assay with Influenza A virus; with Influenza A virus (H1N1); in the assay with Feline coronavirus; in [1]; in the assay with Coxsackievirus B4 [2]; in the assay on Coxsackievirus B4 [3]) was inactive. The result (in assay [4]; in the assay on Human respirovirus 3; in assay [5]; in the assay with Vaccinia virus; with Human alphaherpesvirus 2; in the assay on Human alphaherpesvirus 1) was inactive. The outcome (with Sindbis virus; in the assay with Punta Toro virus; in assay [6]) was inactive. In addition, the inhibition in assay [7] was 97.4%; in [8], 25.5%; in [10] it was 4.3%; in [11] it was 1.7%; in [12] it was 10%; in assay [13], 8.6%. For the same molecule, the inhibition entry in assay [9] is “inactive”.

As to `CC(C(=O)NCCc1ccccc1)c1cccc(C(OC(=O)NCCc2ccccc2)c2ccccc2)c1` (stereo unspecified), the result (with Influenza A virus; in the assay on Influenza A virus (H1N1); in the assay with Feline coronavirus; in assay [1]; in the assay with Coxsackievirus B4 [2]; in the assay with Coxsackievirus B4 [3]) was inactive. Also, the result (in assay [4]; with Human respirovirus 3; in [5]; in the assay on Vaccinia virus; with Human alphaherpesvirus 2; with Human alphaherpesvirus 1) was inactive. Also, the result (in the assay with Sindbis virus; in the assay with Punta Toro virus; in [6]) was inactive. Also, the inhibition in assay [7] was 99%; in assay [8], 22.5%; in assay [9], 18.9%; in [10], 2.2%; in assay [12], 8.5%; in [13], 3.6%. In [11], the inhibition entry was “inactive”.

As for `CC(C(=O)NC1CCCCC1)c1cccc(C(OC(=O)NC2CCCCC2)c2ccccc2)c1` (stereo unspecified), the result (with Influenza A virus; in the assay with Influenza A virus (H1N1); in the assay with Feline coronavirus; in assay [1]; in the assay with Coxsackievirus B4 [2]; in the assay with Coxsackievirus B4 [3]) was inactive. For the same molecule, the result (in assay [4]; in the assay with Human respirovirus 3; in assay [5]; with Vaccinia virus; in the assay with Human alphaherpesvirus 2; in the assay with Human alphaherpesvirus 1) was inactive. The outcome (with Sindbis virus; with Punta Toro virus; in [6]) was inactive. For the same molecule, the inhibition in assay [7] was determined as 96.1%; in assay [8] it was 5.4%; in [9] it was 22.7%; in assay [12], 3.1%; in [13], 2%. In addition, the inhibition result in assay [10] and in [11] was “inactive” each time.
